Active and inactive are the calls of the source. The calls are words filed in the database; no cut-off is given here.
Experiments:
[1] = molecular target: T1, Adrenergic receptor alpha-2 (Rattus norvegicus, UniProt P22086+P19328+P22909); test: Displacement of […] from adrenoceptor alpha2 in Sprague-Dawley rat brain membranes after 45 mins by scintillation counting; format: cell membranes, Membrane
T1 sequence (P22086 whole entry): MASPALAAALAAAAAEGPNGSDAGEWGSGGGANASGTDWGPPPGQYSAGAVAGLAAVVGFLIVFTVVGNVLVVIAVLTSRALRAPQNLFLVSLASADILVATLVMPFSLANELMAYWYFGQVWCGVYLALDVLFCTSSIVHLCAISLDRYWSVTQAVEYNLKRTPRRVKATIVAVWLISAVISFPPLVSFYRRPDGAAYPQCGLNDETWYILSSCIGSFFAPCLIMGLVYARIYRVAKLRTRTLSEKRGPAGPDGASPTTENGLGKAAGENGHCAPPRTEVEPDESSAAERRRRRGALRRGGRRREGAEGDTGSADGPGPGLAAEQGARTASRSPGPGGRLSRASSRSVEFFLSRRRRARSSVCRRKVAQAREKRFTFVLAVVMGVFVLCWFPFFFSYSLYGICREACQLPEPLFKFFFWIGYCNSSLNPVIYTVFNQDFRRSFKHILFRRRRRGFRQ
T1 sequence (P19328 whole entry): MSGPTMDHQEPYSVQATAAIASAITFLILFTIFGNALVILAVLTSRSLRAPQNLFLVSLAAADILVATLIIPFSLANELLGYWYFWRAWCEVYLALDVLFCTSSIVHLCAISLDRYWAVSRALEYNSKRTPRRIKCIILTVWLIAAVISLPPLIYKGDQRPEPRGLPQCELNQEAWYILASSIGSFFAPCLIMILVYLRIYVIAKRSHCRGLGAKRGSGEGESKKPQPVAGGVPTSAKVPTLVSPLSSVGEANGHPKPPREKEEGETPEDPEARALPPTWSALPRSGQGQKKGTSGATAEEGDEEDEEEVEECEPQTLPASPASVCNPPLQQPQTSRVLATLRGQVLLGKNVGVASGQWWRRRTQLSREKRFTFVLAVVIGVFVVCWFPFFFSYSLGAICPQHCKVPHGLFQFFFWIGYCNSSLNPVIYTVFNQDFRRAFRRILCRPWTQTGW
T1 sequence (P22909 whole entry): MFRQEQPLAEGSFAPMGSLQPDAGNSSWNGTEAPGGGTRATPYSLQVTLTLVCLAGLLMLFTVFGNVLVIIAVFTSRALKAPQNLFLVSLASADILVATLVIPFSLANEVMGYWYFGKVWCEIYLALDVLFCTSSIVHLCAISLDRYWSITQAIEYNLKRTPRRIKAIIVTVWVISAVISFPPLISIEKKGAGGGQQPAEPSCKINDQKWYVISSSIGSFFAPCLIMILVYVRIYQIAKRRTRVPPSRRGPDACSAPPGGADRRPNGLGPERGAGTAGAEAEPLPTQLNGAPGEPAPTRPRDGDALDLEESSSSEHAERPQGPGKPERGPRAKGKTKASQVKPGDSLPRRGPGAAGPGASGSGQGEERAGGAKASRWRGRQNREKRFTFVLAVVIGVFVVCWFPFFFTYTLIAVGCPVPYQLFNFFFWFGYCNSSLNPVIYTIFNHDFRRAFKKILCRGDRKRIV
Procedure, shortened: (§1)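 Crude P2 membranes from male Sprague–Dawley rat brain (250–280 g), 0.2–0.3 mg protein. Radioligand 1 nM: [3H]2BFI for I2, [3H]prazosin for α1, [3H]RX821002 for α2. Non-specific binding defined by 10 µM BU224 (I2), 10 µM phenylephrine (α1) or 10 µM rauwolscine (α2). 11 concentrations from 0.01 nM to 100 µM, triplicate, 45 min at RT. Filtration and scintillation counting; Ki by Cheng–Prusoff.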

[2] = Displacement of [3H]BFI from imidazoline I2 receptor in Sprague-Dawley rat brain membranes after 45 mins by scintillation counting; format: cell membranes, Membrane; procedure, shortened: as §1
[3] = molecular target: T2, Adrenergic receptor alpha-1 (Rattus norvegicus, UniProt P15823+P23944+P43140); test: Displacement of [3H]prazosin from adrenoceptor alpha1 in Sprague-Dawley rat brain after 45 mins by scintillation counting; procedure, shortened: as §1
T2 sequence (P15823 whole entry): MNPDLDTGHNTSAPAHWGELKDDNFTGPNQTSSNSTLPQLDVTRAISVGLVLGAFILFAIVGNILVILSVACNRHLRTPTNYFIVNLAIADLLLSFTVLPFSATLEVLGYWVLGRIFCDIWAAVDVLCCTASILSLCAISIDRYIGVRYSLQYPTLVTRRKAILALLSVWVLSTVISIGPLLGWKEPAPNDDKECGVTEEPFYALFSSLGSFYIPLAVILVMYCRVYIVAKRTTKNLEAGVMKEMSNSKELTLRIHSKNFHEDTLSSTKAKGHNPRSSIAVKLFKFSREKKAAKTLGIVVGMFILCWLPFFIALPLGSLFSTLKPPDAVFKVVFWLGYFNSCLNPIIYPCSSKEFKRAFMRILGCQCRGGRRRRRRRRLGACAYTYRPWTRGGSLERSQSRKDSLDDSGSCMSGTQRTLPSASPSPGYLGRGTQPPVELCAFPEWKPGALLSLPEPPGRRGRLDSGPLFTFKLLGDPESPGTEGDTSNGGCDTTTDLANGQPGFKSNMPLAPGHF
T2 sequence (P23944 whole entry): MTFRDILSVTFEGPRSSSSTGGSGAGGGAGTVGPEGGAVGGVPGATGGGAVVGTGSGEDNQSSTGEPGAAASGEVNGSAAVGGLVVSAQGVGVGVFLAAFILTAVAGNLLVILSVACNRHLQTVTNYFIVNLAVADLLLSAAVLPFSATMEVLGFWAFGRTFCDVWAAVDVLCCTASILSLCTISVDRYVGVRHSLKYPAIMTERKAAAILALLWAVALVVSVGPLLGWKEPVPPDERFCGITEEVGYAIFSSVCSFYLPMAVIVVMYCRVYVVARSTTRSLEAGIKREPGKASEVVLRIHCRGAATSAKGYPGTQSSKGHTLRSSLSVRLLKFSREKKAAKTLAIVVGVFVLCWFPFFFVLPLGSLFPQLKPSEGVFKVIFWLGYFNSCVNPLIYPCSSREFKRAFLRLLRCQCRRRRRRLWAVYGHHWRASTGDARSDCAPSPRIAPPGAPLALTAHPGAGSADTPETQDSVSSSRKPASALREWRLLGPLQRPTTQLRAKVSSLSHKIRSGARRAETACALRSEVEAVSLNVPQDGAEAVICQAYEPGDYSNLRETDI
T2 sequence (P43140 whole entry): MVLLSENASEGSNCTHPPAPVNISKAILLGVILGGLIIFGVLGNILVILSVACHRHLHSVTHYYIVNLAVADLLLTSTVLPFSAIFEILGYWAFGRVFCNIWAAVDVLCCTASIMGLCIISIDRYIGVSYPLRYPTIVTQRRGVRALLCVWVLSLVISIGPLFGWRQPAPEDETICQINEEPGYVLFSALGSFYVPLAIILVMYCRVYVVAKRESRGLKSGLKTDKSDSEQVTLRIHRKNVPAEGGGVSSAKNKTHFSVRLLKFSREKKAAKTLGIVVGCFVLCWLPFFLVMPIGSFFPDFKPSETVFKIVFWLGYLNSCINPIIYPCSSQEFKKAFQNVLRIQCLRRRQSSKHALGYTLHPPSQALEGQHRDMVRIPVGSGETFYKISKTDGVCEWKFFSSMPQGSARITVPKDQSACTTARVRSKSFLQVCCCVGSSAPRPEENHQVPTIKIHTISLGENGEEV

[4] = molecular target: Nischarin (Rattus norvegicus, UniProt Q4G017); test: Displacement of [3H]clonidine from imidazoline I1 receptor in Sprague-Dawley rat kidney membranes after 45 mins by scintillation counting; format: cell membranes, Membrane
Nischarin, sequence (Q4G017 whole entry): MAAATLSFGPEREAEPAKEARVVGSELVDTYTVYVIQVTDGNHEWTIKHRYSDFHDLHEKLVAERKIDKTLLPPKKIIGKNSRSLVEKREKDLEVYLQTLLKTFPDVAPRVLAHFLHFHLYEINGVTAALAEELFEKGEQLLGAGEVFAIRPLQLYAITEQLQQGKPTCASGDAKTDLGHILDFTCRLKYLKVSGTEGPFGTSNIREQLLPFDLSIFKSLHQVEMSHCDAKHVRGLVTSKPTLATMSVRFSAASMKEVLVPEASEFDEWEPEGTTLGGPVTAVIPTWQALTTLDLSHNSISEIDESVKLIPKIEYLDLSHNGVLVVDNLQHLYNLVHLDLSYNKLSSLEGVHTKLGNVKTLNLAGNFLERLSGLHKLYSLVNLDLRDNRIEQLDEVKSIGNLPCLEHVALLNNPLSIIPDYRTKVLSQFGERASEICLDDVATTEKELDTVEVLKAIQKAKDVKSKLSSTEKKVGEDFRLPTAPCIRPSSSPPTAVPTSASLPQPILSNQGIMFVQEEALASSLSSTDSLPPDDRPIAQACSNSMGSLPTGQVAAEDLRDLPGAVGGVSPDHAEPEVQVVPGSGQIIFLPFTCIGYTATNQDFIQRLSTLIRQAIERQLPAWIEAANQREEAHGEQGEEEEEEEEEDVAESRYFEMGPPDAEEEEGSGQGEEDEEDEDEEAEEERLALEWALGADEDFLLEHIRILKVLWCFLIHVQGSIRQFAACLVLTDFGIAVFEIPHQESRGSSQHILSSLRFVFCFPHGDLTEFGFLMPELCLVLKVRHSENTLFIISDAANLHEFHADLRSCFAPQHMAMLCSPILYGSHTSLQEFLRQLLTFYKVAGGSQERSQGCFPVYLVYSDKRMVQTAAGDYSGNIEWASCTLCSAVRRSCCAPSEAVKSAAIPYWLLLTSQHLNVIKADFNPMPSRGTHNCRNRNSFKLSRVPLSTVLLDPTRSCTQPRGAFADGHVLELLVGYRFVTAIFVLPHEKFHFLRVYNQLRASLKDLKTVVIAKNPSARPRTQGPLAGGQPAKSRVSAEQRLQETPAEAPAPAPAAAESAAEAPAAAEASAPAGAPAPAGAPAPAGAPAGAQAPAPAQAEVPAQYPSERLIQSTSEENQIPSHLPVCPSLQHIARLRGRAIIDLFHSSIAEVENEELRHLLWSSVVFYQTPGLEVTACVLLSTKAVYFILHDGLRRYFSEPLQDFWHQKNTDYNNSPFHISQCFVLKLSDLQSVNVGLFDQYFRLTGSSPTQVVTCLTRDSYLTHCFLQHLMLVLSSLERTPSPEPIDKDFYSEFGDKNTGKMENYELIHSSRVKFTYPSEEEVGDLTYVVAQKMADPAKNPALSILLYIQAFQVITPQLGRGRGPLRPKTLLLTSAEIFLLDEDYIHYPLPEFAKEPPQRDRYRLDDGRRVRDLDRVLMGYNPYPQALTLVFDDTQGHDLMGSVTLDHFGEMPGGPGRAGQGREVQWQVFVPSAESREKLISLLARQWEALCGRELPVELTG
Procedure, shortened: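 Crude P2 membranes from male Sprague–Dawley rat kidney, 0.2–0.5 mg protein. […] Specific binding defined by 10 µM rilmenidine. 11 concentrations from 0.01 to 100 µM, 50 mM Tris-HCl pH 7.4, 45 min at RT. Filtration and scintillation counting; IC50.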

[5] = species: Rattus norvegicus; test: Displacement of [3H]BFI from imidazoline I2 in Sprague-Dawley rat brain membranes at 1 X 10^6 after 45 mins by scintillation counting; format: cell membranes; conditions: Membrane
[6] = molecular target: T3, Alpha-2A adrenergic receptor (Homo sapiens) (UniProt P08913); test: Agonist activity at human adrenoceptor alpha2A expressed in CHOK1 cells assessed as stimulation of agonist-induced [35S]GTPgammaS binding by scintillation counting assay relative to noradrenaline; format: functional, cell-based; conditions: CHO-K1
T3 sequence (whole entry): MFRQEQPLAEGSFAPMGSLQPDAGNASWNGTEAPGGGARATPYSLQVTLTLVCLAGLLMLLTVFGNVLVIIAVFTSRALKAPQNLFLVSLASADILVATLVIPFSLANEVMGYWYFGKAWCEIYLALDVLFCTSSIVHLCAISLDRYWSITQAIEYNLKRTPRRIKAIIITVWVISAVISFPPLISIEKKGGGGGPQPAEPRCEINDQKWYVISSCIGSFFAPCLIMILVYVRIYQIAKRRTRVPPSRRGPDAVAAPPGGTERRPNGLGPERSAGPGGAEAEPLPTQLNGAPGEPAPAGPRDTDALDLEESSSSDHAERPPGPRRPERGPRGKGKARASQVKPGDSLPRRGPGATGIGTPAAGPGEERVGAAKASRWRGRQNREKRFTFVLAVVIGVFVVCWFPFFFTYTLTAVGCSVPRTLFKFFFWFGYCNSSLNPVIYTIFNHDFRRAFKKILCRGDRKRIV
Procedure, shortened: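 Membranes from CHO-K1 cells stably expressing human α2A-adrenoceptor; 5 µg protein incubated with serial dilutions of agonist and 0.1 nM [35S]GTPγS in Tris buffer pH 7.4 with 1 µM GDP, MgCl2, NaCl, 30 min at RT. Filtered and counted by scintillation. EC50 and intrinsic activity relative to noradrenaline; means from 3 independent experiments.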

SMILES: Cc1cc2nn(CC3=NCCN3)nc2cc1C.Cl.Cl
- Ki [1]: 1.32 µM
- Ki [2]: 0.233 µM
- Ki [3]: 6.07 µM
- IC50 [4]: 0.646 µM

SMILES: Cc1cc2nnn(CC3=NCCN3)c2cc1C.Cl.Cl
- Ki [1]: 1.56 µM
- Ki [2]: 26.3 µM
- Ki [3]: 8.04 µM
- IC50 [4]: 16.8 µM

SMILES: Cl.Cl.c1ccc(-c2nc3ccccc3n2CC2=NCCN2)cc1
- Ki [1]: 7.44 µM
- Activity [5]: inactive
- Ki [3]: 1.11 µM
- IC50 [4]: 28.1 µM

SMILES: COc1cccc2c1cnn2CC1=NCCN1.Cl.Cl
- Ki [1]: 0.305 µM
- Ki [2]: 0.382 µM
- Ki [3]: 1.67 µM
- IC50 [4]: 32.9 µM

SMILES: NC[C@H](O)c1ccc(O)c(O)c1
- Emax [6]: 100%

SMILES: Cc1ccc2c(cnn2CC2=NCCN2)c1.Cl.Cl
- Ki [1]: 0.268 µM
- Ki [2]: 0.022 µM
- Ki [3]: 0.363 µM
- IC50 [4]: 45.4 µM

SMILES: Cc1cccc2nn(CC3=NCCN3)nc12.Cl.Cl
- Ki [1]: 0.499 µM
- Ki [2]: 0.078 µM
- Ki [3]: 1.54 µM
- IC50 [4]: 48.8 µM

SMILES: Cl.Fc1cccc2cnn(CC3=NCCN3)c12
- Ki [1]: 0.0126 µM
- Ki [2]: 0.156 µM
- Ki [3]: 0.107 µM
- IC50 [4]: 16.4 µM

SMILES: Cl.Clc1cccc2c1cnn2CC1=NCCN1
- Ki [1]: 0.13 µM
- Ki [2]: 2.85 µM
- Ki [3]: 0.187 µM
- IC50 [4]: 5.15 µM

SMILES: Cc1cccc2c1ncn2CC1=NCCN1.Cl.Cl
- Ki [1]: 0.273 µM
- Ki [2]: 24.4 µM
- Ki [3]: 1.5 µM
- IC50 [4]: 77.7 µM

SMILES: Cl.Cl.c1ccc(Cc2nc3ccccc3n2CC2=NCCN2)cc1
- Ki [1]: 11.2 µM
- Activity [5]: inactive
- Ki [3]: 30.9 µM
- IC50 [4]: 21 µM

SMILES: Cl.c1ccc2c(c1)nnn2CC1=NCCN1
- Ki [1]: 5.11 µM
- Ki [2]: 0.81 µM
- Ki [3]: 1.34 µM
- IC50 [4]: 56.8 µM

SMILES: Cc1nn(CC2=NCCN2)c2ccccc12.Cl.Cl
- Ki [1]: 0.435 µM
- Ki [2]: 0.359 µM
- Ki [3]: 0.095 µM
- IC50 [4]: 21.3 µM

SMILES: Cl.Cl.c1ccc2c(c1)ncn2CC1=NCCN1
- Ki [1]: 3.25 µM
- Ki [2]: 6.1 µM
- Ki [3]: 0.929 µM
- IC50 [4]: 43.9 µM

SMILES: CCc1nc2cc(C)c(C)cc2n1CC1=NCCN1.Cl.Cl
- Ki [1]: 7.41 µM
- Ki [2]: 0.081 µM
- Ki [3]: 12.9 µM
- IC50 [4]: 93.3 µM

SMILES: Cc1cc2ncn(CC3=NCCN3)c2cc1C.Cl.Cl
- Ki [1]: 2.26 µM
- Ki [2]: 28 µM
- Ki [3]: 1.5 µM
- IC50 [4]: 74 µM

SMILES: Cc1cccc2c1cnn2CC1=NCCN1.Cl
- Ki [1]: 0.197 µM
- Ki [2]: 0.116 µM
- Ki [3]: 0.409 µM
- IC50 [4]: 12.9 µM

SMILES: Cc1nc2ccccc2n1CC1=NCCN1.Cl.Cl
- Ki [1]: 1.02 µM
- Activity [5]: inactive
- Ki [3]: 1.29 µM
- IC50 [4]: 9.39 µM

SMILES: CCc1nc2ccccc2n1CC1=NCCN1.Cl.Cl
- Ki [1]: 5 µM
- Ki [2]: 34.1 µM
- Ki [3]: 5.5 µM
- IC50 [4]: 44.2 µM

— ChEMBL document CHEMBL1926556, “Synthesis and biological activities of 2-[(heteroaryl)methyl]imidazolines” (Bioorg Med Chem, 2012)
